Source: ChEMBL document CHEMBL1149650, “4-Amino-6-piperazin-1-yl-pyrimidine-5-carbaldehyde oximes as potent FLT-3 inhibitors” (Bioorg Med Chem Lett, 2007)

Key:
[1] = system: MV4-11; experiment: Antiproliferative activity against human MV411 cells
[2] = system: BaF3; experiment: Antiproliferative activity against human BaF3 cells expressing FLT3; details: Mus musculus
[3] = system: BaF3; experiment: Antiproliferative activity against […] BaF3 cells at 10 uM; format: functional
[4] = Inhibition of c-fms; design: species or system Homo sapiens
[5] = target: Tyrosine-protein kinase Fes/Fps (Homo sapiens) (UniProt P07332); experiment: Inhibition of FES at 3 uM
Tyrosine-protein kinase Fes/Fps (Homo sapiens), sequence (P07332 whole entry): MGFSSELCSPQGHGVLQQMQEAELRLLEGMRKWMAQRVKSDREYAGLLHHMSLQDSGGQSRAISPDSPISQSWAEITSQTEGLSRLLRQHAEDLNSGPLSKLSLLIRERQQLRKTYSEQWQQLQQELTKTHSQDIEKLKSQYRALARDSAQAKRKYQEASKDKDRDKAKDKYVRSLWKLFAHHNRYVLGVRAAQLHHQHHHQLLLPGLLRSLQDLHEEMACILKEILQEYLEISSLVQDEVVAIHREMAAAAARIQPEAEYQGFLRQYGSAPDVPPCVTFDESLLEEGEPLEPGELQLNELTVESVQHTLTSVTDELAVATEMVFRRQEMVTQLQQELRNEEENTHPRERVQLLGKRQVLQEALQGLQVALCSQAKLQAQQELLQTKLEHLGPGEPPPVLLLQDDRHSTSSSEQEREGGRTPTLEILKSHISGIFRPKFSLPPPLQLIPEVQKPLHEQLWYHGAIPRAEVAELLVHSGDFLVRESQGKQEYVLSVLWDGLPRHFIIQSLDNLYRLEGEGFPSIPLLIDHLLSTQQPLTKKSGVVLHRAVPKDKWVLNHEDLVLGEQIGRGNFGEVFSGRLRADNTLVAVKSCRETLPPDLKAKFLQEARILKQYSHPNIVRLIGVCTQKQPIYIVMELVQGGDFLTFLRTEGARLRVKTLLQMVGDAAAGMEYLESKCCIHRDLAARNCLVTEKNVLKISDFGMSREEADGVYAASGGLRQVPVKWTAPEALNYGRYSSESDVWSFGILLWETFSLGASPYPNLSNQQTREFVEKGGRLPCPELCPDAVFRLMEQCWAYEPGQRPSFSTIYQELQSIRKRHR
In short: (§1)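 Run in an external kinase selectivity panel at 3 µM compound with 100 µM ATP. Reported as percent inhibition.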

[6] = target: Mast/stem cell growth factor receptor Kit (Homo sapiens, UniProt P10721); experiment: Inhibition of c-kit
Mast/stem cell growth factor receptor Kit, sequence (P10721 whole entry): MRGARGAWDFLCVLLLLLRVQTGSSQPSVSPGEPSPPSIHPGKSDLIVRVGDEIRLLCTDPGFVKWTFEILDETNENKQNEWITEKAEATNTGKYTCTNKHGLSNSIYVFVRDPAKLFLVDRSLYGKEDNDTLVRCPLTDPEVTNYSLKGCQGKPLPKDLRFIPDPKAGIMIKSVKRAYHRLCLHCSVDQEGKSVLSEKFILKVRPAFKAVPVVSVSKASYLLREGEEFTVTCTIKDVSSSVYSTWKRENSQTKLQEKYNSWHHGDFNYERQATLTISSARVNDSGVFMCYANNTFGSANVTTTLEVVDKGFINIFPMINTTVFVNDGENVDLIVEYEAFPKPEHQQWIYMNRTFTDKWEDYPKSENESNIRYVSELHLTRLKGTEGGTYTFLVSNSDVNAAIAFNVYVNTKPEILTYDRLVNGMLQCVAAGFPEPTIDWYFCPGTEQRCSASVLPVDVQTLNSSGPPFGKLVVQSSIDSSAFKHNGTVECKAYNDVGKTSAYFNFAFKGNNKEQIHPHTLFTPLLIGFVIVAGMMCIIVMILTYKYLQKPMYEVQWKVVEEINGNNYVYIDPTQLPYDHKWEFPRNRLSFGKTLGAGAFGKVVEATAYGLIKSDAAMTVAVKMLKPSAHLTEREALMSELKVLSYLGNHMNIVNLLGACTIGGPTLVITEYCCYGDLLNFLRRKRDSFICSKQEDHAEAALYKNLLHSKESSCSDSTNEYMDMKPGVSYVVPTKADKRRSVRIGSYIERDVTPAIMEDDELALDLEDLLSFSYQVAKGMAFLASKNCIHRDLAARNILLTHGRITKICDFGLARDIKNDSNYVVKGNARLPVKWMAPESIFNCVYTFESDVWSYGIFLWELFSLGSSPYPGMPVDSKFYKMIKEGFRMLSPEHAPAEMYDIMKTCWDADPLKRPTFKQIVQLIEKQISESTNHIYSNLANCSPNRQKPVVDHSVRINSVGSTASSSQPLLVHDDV

[7] = target: Platelet-derived growth factor receptor beta (Homo sapiens, UniProt P09619); experiment: Inhibition of PDGFRbeta
Platelet-derived growth factor receptor beta, sequence (P09619 whole entry): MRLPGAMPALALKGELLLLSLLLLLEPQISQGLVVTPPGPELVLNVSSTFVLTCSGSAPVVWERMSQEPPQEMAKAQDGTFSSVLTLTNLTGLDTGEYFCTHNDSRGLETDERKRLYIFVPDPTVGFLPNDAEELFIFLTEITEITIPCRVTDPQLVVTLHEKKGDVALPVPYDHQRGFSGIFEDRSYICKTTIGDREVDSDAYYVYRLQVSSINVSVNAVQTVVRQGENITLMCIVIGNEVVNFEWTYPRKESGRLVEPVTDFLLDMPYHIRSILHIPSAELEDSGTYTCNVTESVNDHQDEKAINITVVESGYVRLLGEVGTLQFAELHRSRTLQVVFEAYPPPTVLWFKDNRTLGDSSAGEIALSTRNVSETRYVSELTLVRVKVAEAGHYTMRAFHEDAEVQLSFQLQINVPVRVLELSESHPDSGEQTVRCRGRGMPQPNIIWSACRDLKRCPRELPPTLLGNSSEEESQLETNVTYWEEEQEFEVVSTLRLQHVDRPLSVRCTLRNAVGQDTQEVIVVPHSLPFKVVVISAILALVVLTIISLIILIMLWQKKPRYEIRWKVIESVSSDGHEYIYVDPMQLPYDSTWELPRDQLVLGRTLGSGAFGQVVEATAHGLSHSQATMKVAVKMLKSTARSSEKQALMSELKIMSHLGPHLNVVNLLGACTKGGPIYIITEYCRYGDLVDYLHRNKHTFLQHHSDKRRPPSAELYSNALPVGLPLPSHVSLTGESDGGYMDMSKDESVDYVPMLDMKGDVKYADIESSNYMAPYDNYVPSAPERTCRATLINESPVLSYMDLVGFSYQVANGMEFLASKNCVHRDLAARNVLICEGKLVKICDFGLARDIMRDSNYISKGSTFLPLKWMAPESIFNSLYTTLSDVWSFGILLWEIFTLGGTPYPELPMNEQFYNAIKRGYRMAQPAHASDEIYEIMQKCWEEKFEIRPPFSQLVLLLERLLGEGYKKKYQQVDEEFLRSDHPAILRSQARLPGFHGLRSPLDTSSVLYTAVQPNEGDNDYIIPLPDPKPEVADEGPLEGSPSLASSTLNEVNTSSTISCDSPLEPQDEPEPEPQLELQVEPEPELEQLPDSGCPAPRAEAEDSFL

[8] = target: ALK tyrosine kinase receptor (Homo sapiens) (UniProt Q9UM73); experiment: Inhibition of ALK at 3 uM; in short: as §1
ALK tyrosine kinase receptor (Homo sapiens), sequence (Q9UM73 19-1620 limits assumed): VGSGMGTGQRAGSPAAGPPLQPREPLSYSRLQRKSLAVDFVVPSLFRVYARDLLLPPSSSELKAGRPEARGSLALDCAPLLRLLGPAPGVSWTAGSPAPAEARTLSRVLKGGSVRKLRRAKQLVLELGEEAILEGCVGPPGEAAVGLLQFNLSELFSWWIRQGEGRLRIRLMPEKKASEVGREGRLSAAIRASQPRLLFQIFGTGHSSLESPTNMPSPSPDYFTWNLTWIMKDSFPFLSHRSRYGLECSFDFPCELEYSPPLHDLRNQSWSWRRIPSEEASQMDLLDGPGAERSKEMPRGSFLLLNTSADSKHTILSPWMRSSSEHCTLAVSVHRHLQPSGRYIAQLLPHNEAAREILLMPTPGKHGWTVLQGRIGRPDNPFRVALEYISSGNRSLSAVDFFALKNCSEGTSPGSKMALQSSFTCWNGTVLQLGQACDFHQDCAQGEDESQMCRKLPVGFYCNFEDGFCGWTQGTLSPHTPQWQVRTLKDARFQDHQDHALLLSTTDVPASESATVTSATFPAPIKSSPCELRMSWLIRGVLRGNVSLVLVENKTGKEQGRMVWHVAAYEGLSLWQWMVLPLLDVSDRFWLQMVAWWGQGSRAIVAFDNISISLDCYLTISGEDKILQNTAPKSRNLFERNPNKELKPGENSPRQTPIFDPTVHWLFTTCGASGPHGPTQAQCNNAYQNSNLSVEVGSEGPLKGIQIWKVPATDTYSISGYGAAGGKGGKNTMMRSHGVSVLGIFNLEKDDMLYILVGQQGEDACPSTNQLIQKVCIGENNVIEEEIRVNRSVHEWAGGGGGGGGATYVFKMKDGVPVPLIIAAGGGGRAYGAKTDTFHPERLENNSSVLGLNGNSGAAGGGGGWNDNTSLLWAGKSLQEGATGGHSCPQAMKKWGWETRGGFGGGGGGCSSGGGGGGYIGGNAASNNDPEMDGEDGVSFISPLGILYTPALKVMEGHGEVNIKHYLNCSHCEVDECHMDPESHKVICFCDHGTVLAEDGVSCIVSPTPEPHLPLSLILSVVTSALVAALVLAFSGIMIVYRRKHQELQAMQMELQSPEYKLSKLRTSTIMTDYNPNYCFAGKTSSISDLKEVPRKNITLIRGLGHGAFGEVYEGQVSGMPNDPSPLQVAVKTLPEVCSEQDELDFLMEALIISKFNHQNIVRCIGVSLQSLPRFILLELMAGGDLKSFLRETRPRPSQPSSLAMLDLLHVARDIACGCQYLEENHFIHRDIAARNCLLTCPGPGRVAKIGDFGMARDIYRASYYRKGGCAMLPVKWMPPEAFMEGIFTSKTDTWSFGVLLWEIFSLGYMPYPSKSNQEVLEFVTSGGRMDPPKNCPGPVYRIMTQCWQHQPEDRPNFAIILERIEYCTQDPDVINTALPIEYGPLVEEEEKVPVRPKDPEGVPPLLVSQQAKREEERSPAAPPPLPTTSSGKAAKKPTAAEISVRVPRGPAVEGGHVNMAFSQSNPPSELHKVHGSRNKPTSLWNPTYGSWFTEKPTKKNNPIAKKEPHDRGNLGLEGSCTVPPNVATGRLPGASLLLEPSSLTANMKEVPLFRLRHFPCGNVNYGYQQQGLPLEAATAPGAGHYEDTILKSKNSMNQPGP

Compound | IC50 [1] [nM] | also measured
Nc1ncnc(N2CCN(C(=O)Nc3ccc(N4CCCC4)cc3)CC2)c1/C=N/OCC(=O)N1CCOCC1 | 458 | 
CO/N=C/c1c(N)ncnc1N1CCN(C(=O)Nc2ccc(OC3CCCC3)nc2)CC1 | 112 | 
CC(C)Oc1ccc(NC(=O)N2CCN(c3ncnc(N)c3/C=N/OCCNS(C)(=O)=O)CC2)cc1 | 415 | 
CCO/N=C/c1c(N)ncnc1N1CCN(C(=O)Nc2ccc(N3CCCCC3)cc2)CC1 | 58 | 
CCO/N=C/c1c(N)ncnc1N1CCN(C(=O)Nc2ccc(OC(C)C)cc2)CC1 | 77 | 
CC(C)Oc1ccc(NC(=O)N2CCN(c3ncnc(N)c3/C=N/OCCCO)CC2)cc1 | 283 | 
CO/N=C/c1c(N)ncnc1N1CCN(C(=O)Nc2ccc(N3CCCCC3)cc2)CC1 | 89 | IC50 [2]: 153 nM
CO/N=C/c1c(N)ncnc1N1CCN(C(=O)Nc2ccc(N3CCOCC3)cc2)CC1 | 515 | Activity [3]: <50%
CS(=O)(=O)NCCO/N=C/c1c(N)ncnc1N1CCN(C(=O)Nc2ccc(N3CCCC3)cc2)CC1 | 554 | 
CO/N=C/c1c(N)ncnc1N1CCN(C(=O)Nc2ccc(OC3CCC3)nc2)CC1 | 111 | 
CO/N=C/c1c(N)ncnc1N1CCN(C(=O)Nc2ccc(C3CCCCC3)cc2)CC1 | 52 | 
CCO/N=C/c1c(N)ncnc1N1CCN(C(=O)Nc2ccc(OC3CCC3)nc2)CC1 | 65 | 
CO/N=C/c1c(N)ncnc1N1CCN(C(=O)Nc2ccc(Oc3ccccc3)cc2)CC1 | 86 | 
CO/N=C/c1c(N)ncnc1N1CCN(C(=O)Nc2ccc(C(C)C)cc2)CC1 | 78 | IC50 [2]: 8 nM
CO/N=C/c1c(N)ncnc1N1CCN(C(=O)Nc2ccc(OC(C)C)cc2)CC1 | 79 | IC50 [4]: 1280 nM; inhibition [5]: 34%; IC50 [6]: 10.5 nM; IC50 [7]: 10700 nM; inhibition [8]: 31%
CO/N=C/c1c(N)ncnc1N1CCN(C(=O)Nc2ccc(Cl)cc2)CC1 | > 1000 | Activity [3]: <50%
CO/N=C/c1c(N)ncnc1N1CCN(C(=O)Nc2ccc(N(C)C)cc2)CC1 | 472 | 
CC(C)Oc1ccc(NC(=O)N2CCN(c3ncnc(N)c3/C=N/OCCN3CCOCC3)CC2)cc1 | 177 | 
Nc1ncnc(N2CCN(C(=O)Nc3ccc(N4CCCC4)cc3)CC2)c1/C=N/OCCN1CCOCC1 | 362 | 
CO/N=C/c1c(N)ncnc1N1CCN(C(=O)Nc2ccc(N3CCCC3)cc2)CC1 | 99 | 
CC(C)Oc1ccc(NC(=O)N2CCN(c3ncnc(N)c3/C=N/OCC(=O)N3CCOCC3)CC2)cc1 | 268 | 
